Results as given in ChEMBL document CHEMBL3112583, “Modular construction of quaternary hemiaminal-based inhibitor candidates and their in cellulo assessment with HIV-1 protease” (Bioorg Med Chem, 2013).
pKi: −log10 of the molar value. Calls of active or inactive are those of the source. The calls are words filed in the database; no cut-off is given here.

What was measured:
BCRP (ABCG2) [1] = biological target: T1, BCRP (ABCG2) (Homo sapiens, UniProt Q9UNQ0); experiment: Inhibition of BCRP (unknown origin) expressed in mouse NIH/3T3 cells assessed as inhibition of mitoxatrone efflux at 10 uM after 1 hr by FACS analysis; assay type: cell-based, NIH3T3; settings: NIH/3T3 cells expressing BCRP, probe mitoxantrone (printed: mitoxatrone)
T1 sequence (Q9UNQ0 whole entry): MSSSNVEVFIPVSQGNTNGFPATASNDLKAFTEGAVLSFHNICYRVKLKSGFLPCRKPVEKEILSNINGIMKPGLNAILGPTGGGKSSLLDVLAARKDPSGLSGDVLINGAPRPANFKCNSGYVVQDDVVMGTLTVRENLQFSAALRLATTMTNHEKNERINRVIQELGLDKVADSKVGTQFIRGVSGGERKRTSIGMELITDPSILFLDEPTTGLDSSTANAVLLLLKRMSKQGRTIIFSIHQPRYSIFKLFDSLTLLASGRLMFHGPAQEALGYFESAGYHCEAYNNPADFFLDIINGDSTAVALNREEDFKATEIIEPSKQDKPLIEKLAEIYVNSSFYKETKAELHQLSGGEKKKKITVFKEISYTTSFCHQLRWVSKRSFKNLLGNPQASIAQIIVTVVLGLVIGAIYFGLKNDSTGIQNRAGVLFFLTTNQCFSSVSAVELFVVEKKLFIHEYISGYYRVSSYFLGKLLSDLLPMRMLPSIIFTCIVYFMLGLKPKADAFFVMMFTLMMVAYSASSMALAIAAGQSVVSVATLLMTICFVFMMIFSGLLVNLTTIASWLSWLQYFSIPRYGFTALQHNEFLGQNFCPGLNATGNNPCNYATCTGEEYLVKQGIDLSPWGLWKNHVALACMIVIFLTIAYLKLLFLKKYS

[2] = biological target: Protease (Human immunodeficiency virus 1) (UniProt Q9YQ12); experiment: Inhibition of HIV-1 protease in human T cells assessed as increase in eGFP expression at >20 uM after 24 hrs by flow cytometry; assay type: cell-based; settings: T-cell
In short: (§1)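 SupT1 T cells carry an HIV-1 protease–Gal4 fusion under a tetracycline-inducible promoter and a Gal4-responsive eGFP reporter. They were kept in RPMI 1640 with 10% FBS and 1% penicillin/streptomycin at 37 °C in 5% CO₂. Cells were grown 24 h with 1–100 µM compound, with indinavir (0.0001–10 µM) as reference, then induced with […] doxycycline. eGFP was read 48 h later by flow cytometry (ex 488/em 530 nm).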

[3] = Cytotoxicity against human HEK293 cells expressing BCRP assessed as cell survival after 72 hrs by MTT assay
[4] = Cytotoxicity against mouse NIH/3T3 cells expressing pgp assessed as cell survival at >30 to 50 uM after 72 hrs by MTT assay; assay type: ADME, cell-based, NIH3T3; settings: NIH/3T3 cells expressing P-gp
Protease [5] = biological target: T2, Protease (Human immunodeficiency virus 1, UniProt Q9YQ12); experiment: Inhibition of HIV-1 recombinant protease using DABCYL-GABA-Ser-Asn-Tyr-Pro-Ile-Val-Gln-EDANS as substrate incubated for 30 mins prior to substrate addition by Lineweaver-Burk plot analysis
Protease [6] = biological target: T2, Protease; experiment: Inhibition of HIV-1 recombinant protease using DABCYL-GABA-Ser-Asn-Tyr-Pro-Ile-Val-Gln-EDANS as substrate incubated for 30 mins prior to substrate addition by Dixon plot analysis
MDR1 (ABCB1, P-gp) [7] = biological target: T3, MDR1 (ABCB1, P-gp) (Homo sapiens, UniProt P08183); experiment: Inhibition of MDR1 (unknown origin) expressed in mouse NIH/3T3 cells assessed as inhibition of mitoxatrone efflux at 2 uM after 1 hr by FACS analysis; assay type: cell-based; settings: NIH/3T3 cells expressing MDR1, probe mitoxantrone (printed: mitoxatrone)
Protease [8] = biological target: T2, Protease; experiment: Inhibition of HIV-1 recombinant protease using DABCYL-GABA-Ser-Asn-Tyr-Pro-Ile-Val-Gln-EDANS as substrate incubated for 30 mins prior to substrate addition by Hanes plot analysis
[9] = Cytotoxicity against mouse NIH/3T3 cells assessed as cell survival after 72 hrs by MTT assay
BCRP (ABCG2) [10] = biological target: T1, BCRP (ABCG2); experiment: Inhibition of BCRP (unknown origin) expressed in mouse NIH/3T3 cells assessed as inhibition of mitoxatrone efflux at 2 uM after 1 hr by FACS analysis; assay type: cell-based, NIH3T3; settings: NIH/3T3 cells expressing BCRP, probe mitoxantrone (printed: mitoxatrone)
[11] = Cytotoxicity against human HEK293 cells assessed as cell survival after 72 hrs by MTT assay
MDR1 (ABCB1, P-gp) [12] = biological target: T3, MDR1 (ABCB1, P-gp); experiment: Inhibition of MDR1 (unknown origin) expressed in mouse NIH/3T3 cells assessed as inhibition of mitoxatrone efflux at 10 uM after 1 hr by FACS analysis; assay type: cell-based, NIH3T3; settings: NIH/3T3 cells expressing MDR1, probe mitoxantrone (printed: mitoxatrone)
[13] = Cytotoxicity against human HEK293 cells expressing BCRP assessed as cell survival after 72 hrs by MTT assay; remark: listed apart in the source
[14] = Cytotoxicity against mouse NIH/3T3 cells expressing pgp assessed as cell survival after 72 hrs by MTT assay; settings: NIH/3T3 cells expressing P-gp
[15] = Cytotoxicity against human HEK293 cells assessed as cell survival after 72 hrs by MTT assay; remark: listed apart in the source
[16] = biological target: Protease (Human immunodeficiency virus 1) (UniProt Q9YQ12); experiment: Inhibition of HIV-1 protease in human T cells assessed as increase in eGFP expression at 1 to 100 uM after 24 hrs by flow cytometry; assay type: cell-based; settings: T-cell; in short: as §1
[17] = Cytotoxicity against mouse NIH/3T3 cells assessed as cell survival after 72 hrs by MTT assay; remark: listed apart in the source
HEK293 [18] = experiment: Cytotoxicity against human HEK293 cells assessed as cell survival after 72 hrs by MTT assay; assay type: cell-based; settings: hek293, 72 h
In short: (§2)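 HEK293 cells stably transfected with BCRP, or with empty vector (HEK293-pcDNA3) as parental control, kept in high-glucose DMEM with 10% FBS, 1% penicillin/streptomycin and 0.75 mg/mL G418, at 37 °C in humidified 5% CO₂. Cells were exposed for 72 h to increasing compound concentrations, and survival was read by MTT colorimetric assay. IC50 is the mean ± sd of at least three independent experiments.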

HEK293 [19] = experiment: Cytotoxicity against human HEK293 cells expressing BCRP assessed as cell survival after 72 hrs by MTT assay; assay type: ADME, cell-based; settings: hek293, 72 h; in short: as §2
[20] = Cytotoxicity against mouse NIH/3T3 cells assessed as cell survival after 72 hrs by MTT assay; assay type: cell-based, NIH3T3
[21] = (§3) Cytotoxicity against mouse NIH/3T3 cells expressing pgp assessed as cell survival after 72 hrs by MTT assay; assay type: ADME, cell-based, NIH3T3; settings: NIH/3T3 cells expressing P-gp
[22] = biological target: Protease (Human immunodeficiency virus 1) (UniProt Q9YQ12); experiment: Inhibition of HIV-1 protease in human T cells assessed as increase in eGFP expression at 0.1 uM after 24 hrs by flow cytometry; assay type: cell-based; settings: T-cell
NIH3T3 = experiment: as §3; assay type: ADME, cell-based; settings: nih3t3, 72 h

Chain of Protease (Human immunodeficiency virus 1) (Q9YQ12 as listed by the source): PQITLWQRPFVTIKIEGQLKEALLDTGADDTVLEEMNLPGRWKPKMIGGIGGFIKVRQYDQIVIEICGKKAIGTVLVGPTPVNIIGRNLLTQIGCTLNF
T2 sequence (Q9YQ12 whole entry): as the sequence (Q9YQ12 as listed by the source) above
T3 sequence (P08183 whole entry): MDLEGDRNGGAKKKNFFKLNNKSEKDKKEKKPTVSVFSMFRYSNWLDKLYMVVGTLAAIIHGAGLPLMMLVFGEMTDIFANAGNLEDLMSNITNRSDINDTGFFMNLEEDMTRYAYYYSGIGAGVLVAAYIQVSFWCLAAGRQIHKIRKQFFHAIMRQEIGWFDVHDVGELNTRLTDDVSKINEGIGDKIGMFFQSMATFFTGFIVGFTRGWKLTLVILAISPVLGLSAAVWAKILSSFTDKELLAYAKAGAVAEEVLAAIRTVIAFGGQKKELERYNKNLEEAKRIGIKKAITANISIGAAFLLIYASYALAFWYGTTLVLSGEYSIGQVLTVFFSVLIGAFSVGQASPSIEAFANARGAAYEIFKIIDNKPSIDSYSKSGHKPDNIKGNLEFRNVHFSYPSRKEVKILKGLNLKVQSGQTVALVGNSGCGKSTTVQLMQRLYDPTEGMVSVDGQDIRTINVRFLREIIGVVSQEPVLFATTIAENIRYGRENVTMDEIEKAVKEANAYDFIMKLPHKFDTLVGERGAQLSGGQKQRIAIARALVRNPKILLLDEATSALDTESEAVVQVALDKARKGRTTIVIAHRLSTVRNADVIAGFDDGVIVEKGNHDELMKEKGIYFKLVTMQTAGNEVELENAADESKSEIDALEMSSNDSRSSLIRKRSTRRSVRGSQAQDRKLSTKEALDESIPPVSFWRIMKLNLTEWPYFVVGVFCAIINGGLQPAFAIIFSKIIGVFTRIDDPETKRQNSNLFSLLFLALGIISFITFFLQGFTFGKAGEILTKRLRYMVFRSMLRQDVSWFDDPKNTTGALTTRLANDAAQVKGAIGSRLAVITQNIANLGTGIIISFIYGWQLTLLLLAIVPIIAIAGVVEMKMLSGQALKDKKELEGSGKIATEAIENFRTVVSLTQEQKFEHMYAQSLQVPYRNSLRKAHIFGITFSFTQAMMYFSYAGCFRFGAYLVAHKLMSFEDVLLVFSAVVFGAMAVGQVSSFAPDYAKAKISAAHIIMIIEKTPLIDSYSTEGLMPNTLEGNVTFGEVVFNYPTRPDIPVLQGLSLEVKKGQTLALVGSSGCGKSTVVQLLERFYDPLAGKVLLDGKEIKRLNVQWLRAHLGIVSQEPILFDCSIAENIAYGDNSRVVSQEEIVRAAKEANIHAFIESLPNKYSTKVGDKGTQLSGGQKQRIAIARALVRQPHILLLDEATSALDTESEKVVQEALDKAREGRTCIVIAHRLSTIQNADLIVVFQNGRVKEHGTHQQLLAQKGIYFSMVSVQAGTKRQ

SMILES	inhibition at 1 h, 10 µM (BCRP (ABCG2) [1]) [%]	inhibition [2]	IC50 at 72 h [3] [µM]	IC50 at 72 h [4] [µM]	pKi (Protease [5])	pKi (Protease [6])	inhibition at 1 h, 2 µM (MDR1 (ABCB1, P-gp) [7]) [%]	pKi (Protease [8])	IC50 at 72 h [9] [µM]	inhibition at 1 h, 2 µM (BCRP (ABCG2) [10]) [%]	IC50 at 72 h [11] [µM]	inhibition at 1 h, 10 µM (MDR1 (ABCB1, P-gp) [12]) [%]	inhibition [16]	other results
O=C[C@H](Cc1ccccc1)NC(=O)N(Cc1ccccc1)N1CCCCC1	0.3	Active	34.8	48.6	3.76	3.53	5.5	3.59	42.6	0.2	37.6	6.4	–	–
O=C[C@H](Cc1ccccc1)NC(=O)N(Cc1cccc(O)c1)N1CCCCC1	8.4	Active	23.1	43.5	3.57	3.84	4.6	3.62	42.1	2.5	35.3	4.8	–	–
COc1cc2c(cc1OC)CN(CCc1ccc(NC(=O)c3cccc4c(=O)c5cccc(OC)c5[nH]c34)cc1)CC2	–	–	–	–	–	–	110	–	–	–	–	–	–	–
O=C[C@H](Cc1ccccc1)N(Cc1ccccc1)C(=O)N(Cc1ccccc1)N1CCCCC1	8.8	–	–	–	3.33	3.00	1.8	2.95	–	1.8	–	15	inactive	IC50 at 72 h [13]: 12.8 µM; IC50 at 72 h [14]: 12.8 µM; IC50 at 72 h [15]: 17.6 µM; IC50 at 72 h [17]: 11.2 µM
COc1cccc(CN(C(=O)N[C@H](C=O)Cc2ccccc2)N2CCCCC2)c1	8.1	Active	37.2	46.8	3.49	3.48	7.7	3.39	39.4	0.9	42.6	22.7	–	–
CC(C)(C)NC(=O)[C@@H]1C[C@@H]2CCCC[C@@H]2CN1C[C@@H](O)[C@H](Cc1ccccc1)NC(=O)[C@H](CC(N)=O)NC(=O)c1ccc2ccccc2n1	–	–	–	–	–	–	–	–	–	–	–	–	–	Activity (HEK293 [18]): Not Active; Activity (HEK293 [19]): Not Active; IC50 at 72 h [20]: 37 µM; IC50 at 72 h [21]: 49 µM
CN(C)N(Cc1ccccc1)C(=O)N[C@H](C=O)Cc1ccccc1	8.1	–	57.2	100	3.28	3.31	2.3	3.39	68.8	0.2	56.3	8.1	inactive	–
CC(C)(C)NC(=O)[C@@H]1CN(Cc2cccnc2)CCN1C[C@@H](O)C[C@@H](Cc1ccccc1)C(=O)N[C@H]1c2ccccc2C[C@H]1O	–	–	–	–	–	–	–	–	–	–	–	–	–	inhibition [22]: Active
O=C[C@H](Cc1ccccc1)NC(=O)N(Cc1ccccc1)N1CCOCC1	3.3	–	–	–	3.50	3.00	7.1	3.44	–	0.2	–	11.5	inactive	Activity (HEK293 [18]): Not Active; Activity (HEK293 [19]): Not Active; IC50 at 72 h [20]: 79.8 µM; Activity (NIH3T3): Not Active
O=C[C@H](Cc1ccc(O)cc1)NC(=O)N(Cc1ccccc1)N1CCCCC1	2.5	–	47.9	71.2	3.40	3.51	1.1	3.47	58.6	0.9	52.4	3	inactive	–
